Assays:
[1] = molecular target: T1, Muscarinic acetylcholine receptor M2 (Homo sapiens, UniProt P08172); assay: Displacement of [3H]NMS from human muscarinic acetylcholine receptor M2 expressed in CHOK9 cells after 3 hrs by liquid scintillation counting assay; type: cell-based; conditions: read-out: Ki
T1 sequence (P08172 whole entry): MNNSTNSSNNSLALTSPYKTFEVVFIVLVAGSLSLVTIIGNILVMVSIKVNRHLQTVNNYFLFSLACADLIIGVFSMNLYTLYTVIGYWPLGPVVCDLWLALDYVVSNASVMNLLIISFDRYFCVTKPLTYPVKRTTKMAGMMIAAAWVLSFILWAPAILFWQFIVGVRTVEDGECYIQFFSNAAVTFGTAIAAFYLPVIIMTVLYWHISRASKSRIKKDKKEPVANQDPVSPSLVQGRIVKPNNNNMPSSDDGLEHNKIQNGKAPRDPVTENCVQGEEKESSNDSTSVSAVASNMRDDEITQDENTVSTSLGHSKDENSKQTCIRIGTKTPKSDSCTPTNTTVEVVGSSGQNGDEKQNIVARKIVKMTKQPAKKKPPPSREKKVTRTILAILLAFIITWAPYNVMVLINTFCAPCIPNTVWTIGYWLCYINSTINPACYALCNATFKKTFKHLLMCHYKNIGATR

[2] = molecular target: T1, Muscarinic acetylcholine receptor M2; assay: Binding affinity to human muscarinic acetylcholine receptor M2 expressed in live adherent CHOK9 cells after 2 hrs by liquid scintillation counting assay; type: cell-based
Outline: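 Live adherent CHO-hM2 cells in L15 medium with 1% BSA, 23 ± 1 °C, 2 h incubation. Competition at 2 nM radioligand; additional 4, 8, 15 and 30 nM in W84 experiments. […] Saturation data fitted one-site; competition by four-parameter logistic fits; at least three experiments in triplicate.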

[3] = molecular target: T1, Muscarinic acetylcholine receptor M2; assay: Binding affinity to human muscarinic acetylcholine receptor M2 expressed in CHOK9 cell homogenate assessed as saturation binding after 2 hrs by liquid scintillation counting assay
[4] = molecular target: T1, Muscarinic acetylcholine receptor M2; assay: Binding affinity to human muscarinic acetylcholine receptor M2 expressed in CHOK9 cell homogenate after 2 hrs by liquid scintillation counting assay; conditions: read-out: Kd(app)
Outline: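 CHO-hM2 cell homogenates (25–30 μg protein/well) in L15 medium with 1% BSA, 23 ± 1 °C, 2 h with tritiated dimeric radioligand. Competition used 0.5 nM radioligand; additional 0.4, 1, 2 and 4 nM in W84 experiments. […] Four-parameter logistic fits; at least three experiments in triplicate.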

Ki [1]: 0.71 nM | Kd [2]: 8.4 nM | Kd [3]: 4.6 nM | Kd [4]: 3 to 4.6 nM
Structure (SMILES): O=C(O)C(F)(F)F.O=C(O)C(F)(F)F.O=C(O)C(F)(F)F.O=C(O)C(F)(F)F.[3H]CC([3H])C(=O)NC1CN(CCCCC2CCN(CC(=O)N3c4ccccc4NC(=O)c4ccccc43)CC2)CCN(CCCCC2CCN(CC(=O)N3c4ccccc4NC(=O)c4ccccc43)CC2)C1 (centres undefined)

Source: ChEMBL document CHEMBL4049434, “Radiolabeled Dibenzodiazepinone-Type Antagonists Give Evidence of Dualsteric Binding at the M2 Muscarinic Acetylcholine Receptor” (J Med Chem, 2017)
